According to ChEMBL document CHEMBL4177753, “Structural Modification of Natural Product Ganomycin I Leading to Discovery of a α-Glucosidase and HMG-CoA Reductase Dual Inhibitor Improving Obesity and Metabolic Dysfunction in Vivo” (J Med Chem, 2018):
Calls of active or inactive are those of the source. The calls are words filed in the database; no cut-off is given here.

Columns and labels:
[1] = Inhibition of rat small intestinal mucosal alpha-glucosidase using p-nitrophenyl-alpha-D-glucopyranoside as substrate after 40 mins by colorimetric method
Method in brief: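 Rat small intestinal mucosal α-glucosidase; several compound concentrations, each run three times in parallel; phosphate-buffer control replaces compound, blank replaces enzyme. Absorbance at 405 nm; % inhibition = blank-corrected OD of test versus control; IC50 derived from the concentration gradient.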

[2] = target: T1, 3-hydroxy-3-methylglutaryl-coenzyme A reductase (Sus scrofa, UniProt Q1W675); experiment: (§1) Inhibition of pig liver microsomal HMG-CoA reductase by colorimetric method
T1 sequence (Q1W675 whole entry): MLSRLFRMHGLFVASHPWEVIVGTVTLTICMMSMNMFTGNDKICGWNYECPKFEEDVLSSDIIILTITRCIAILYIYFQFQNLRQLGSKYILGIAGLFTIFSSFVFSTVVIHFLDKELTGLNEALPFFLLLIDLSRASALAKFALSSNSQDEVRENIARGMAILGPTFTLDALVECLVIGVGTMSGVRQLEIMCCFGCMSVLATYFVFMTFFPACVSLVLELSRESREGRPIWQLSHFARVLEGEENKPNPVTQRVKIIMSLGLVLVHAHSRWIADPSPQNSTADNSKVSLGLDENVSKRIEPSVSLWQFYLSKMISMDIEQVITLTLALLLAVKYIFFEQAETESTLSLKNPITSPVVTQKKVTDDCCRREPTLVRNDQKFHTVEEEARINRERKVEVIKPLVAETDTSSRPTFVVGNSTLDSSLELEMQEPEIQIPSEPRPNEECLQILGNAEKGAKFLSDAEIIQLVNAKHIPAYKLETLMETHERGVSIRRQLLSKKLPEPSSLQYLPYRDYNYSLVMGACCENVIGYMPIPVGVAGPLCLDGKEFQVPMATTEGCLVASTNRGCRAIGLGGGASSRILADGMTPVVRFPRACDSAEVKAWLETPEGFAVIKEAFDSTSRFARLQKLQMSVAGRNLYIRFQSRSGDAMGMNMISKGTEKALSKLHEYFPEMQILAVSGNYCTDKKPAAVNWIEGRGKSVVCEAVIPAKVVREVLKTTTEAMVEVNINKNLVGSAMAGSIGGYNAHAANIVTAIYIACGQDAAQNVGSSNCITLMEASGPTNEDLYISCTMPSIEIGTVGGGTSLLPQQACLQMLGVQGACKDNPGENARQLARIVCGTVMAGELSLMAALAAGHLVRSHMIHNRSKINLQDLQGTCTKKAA
Method in brief: (§2)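 Pig liver microsomal HMG-CoA reductase; compounds tested at several concentrations, each in triplicate; control uses phosphate buffer instead of compound, blank uses buffer instead of enzyme. Absorbance read at 405 nm; % inhibition from blank-corrected OD of test versus control; IC50 fitted from the inhibition-concentration series.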

[3] = target: T2, 3-hydroxy-3-methylglutaryl-coenzyme A reductase (Sus scrofa) (UniProt Q1W675); experiment: as §1; method in brief: as §2
T2 sequence (whole entry): T1 sequence (Q1W675 whole entry)

[4] = Inhibition of rat small intestinal mucosal alpha-glucosidase using p-nitrophenyl-alpha-D-glucopyranoside as substrate by HPLC method
Method in brief: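 Rat intestinal α-glucosidase; after incubation the product 4-nitrophenol is quantified at once by HPLC (gradient from 20% acetonitrile in water with 0.1‰ TFA to 100% acetonitrile over 10 min). Each concentration run 3 times in parallel; % inhibition from peak areas versus control minus control blank; IC50 from the concentration series.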

Mus musculus [5] = experiment: Antiobesity activity in C57BL/6J DIO mouse assessed as reduction in LEE index at 3 mg/kg administered daily via oral gavage for 5 weeks; type: functional, organism-based
Method in brief: (§3)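 Male C57BL/6J mice on high-fat diet, n = 8 per group, grouped by blood glucose and body weight. Daily oral gavage at 0.3, 1.0 or 3.0 mg/kg in soybean vehicle for 5 weeks. Vehicle groups were on normal diet and on high-fat diet.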

Mus musculus [6] = experiment: Antiobesity activity in C57BL/6J DIO mouse assessed as reduction in weight gain at 3 mg/kg administered daily via oral gavage for 5 weeks relative to vehicle-treated control; type: functional; method in brief: as §3
Mus musculus [7] = experiment: Antiobesity activity in C57BL/6J DIO mouse assessed as reduction in cumulative food intake at 3 mg/kg administered daily via oral gavage for 5 weeks; type: functional, organism-based; method in brief: as §3

Compound: COCOc1ccccc1[C@H]1C=C(CC/C=C(\C)CCC=C(C)C)C(=O)O1
- IC50 [1]: 19.3 µM
- IC50 [2]: 8.9 µM
- inhibition [3]: Dose-dependent effect

Compound: COc1ccc(OC)c([C@H]2C=C(CC/C=C(\C)CCC=C(C)C)C(=O)O2)c1
- IC50 [1]: 12.1 µM
- IC50 [2]: 13.2 µM
- inhibition [3]: Dose-dependent effect

Compound: CC(C)=CCC/C(C)=C/CCC1=C[C@H](c2ccccc2)OC1=O
- IC50 [1]: 1.24 µM
- IC50 [2]: 16.5 µM
- inhibition [3]: Dose-dependent effect

Compound: CC(C)=CCC/C(C)=C/CCC1=C[C@H](c2ccccc2[N+](=O)[O-])OC1=O
- IC50 [1]: 0.26 µM
- IC50 [2]: 18.9 µM
- inhibition [3]: Dose-dependent effect

Compound: CC(C)=CCC/C(C)=C/CCC1=C[C@H](c2ccc(C)cc2)OC1=O
- IC50 [4]: 0.23 µM
- IC50 [1]: 0.29 µM
- IC50 [2]: 18.1 µM
- inhibition [3]: Dose-dependent effect

Compound: CC(C)=CCC/C(C)=C/CCC1=C[C@H](c2ccccc2O)OC1=O
- IC50 [1]: 2.27 µM
- IC50 [2]: 6.76 µM
- inhibition [3]: Dose-dependent effect

Compound: CCc1ccc([C@H]2C=C(CC/C=C(\C)CCC=C(C)C)C(=O)O2)cc1
- IC50 [4]: 0.16 µM
- IC50 [1]: 0.17 µM
- IC50 [2]: 14.2 µM
- inhibition [3]: Dose-dependent effect

Compound: COc1ccc([C@H]2C=C(CC/C=C(\C)CCC=C(C)C)C(=O)O2)cc1
- IC50 [1]: 21.7 µM
- IC50 [2]: 6.21 µM
- inhibition [3]: Dose-dependent effect

Compound: CC(C)c1c(C(=O)Nc2ccccc2)c(-c2ccccc2)c(-c2ccc(F)cc2)n1CC[C@@H](O)C[C@@H](O)CC(=O)O [ATORVASTATIN]
- IC50 [2]: 0.93 µM

Compound: CC(C)=CCC/C(C)=C/CCC1=C[C@H](c2cc(F)c(F)c(F)c2)OC1=O
- IC50 [1]: 2.04 µM
- IC50 [2]: 38.2 µM
- inhibition [3]: Dose-dependent effect

Compound: CC(C)=CCC/C(C)=C/CCC1=C[C@H](c2ccc([N+](=O)[O-])cc2)OC1=O
- IC50 [1]: 5.11 µM
- IC50 [2]: 7.43 µM
- inhibition [3]: Dose-dependent effect

Compound: CC(C)=CCC/C(C)=C/CCC1=C[C@H](c2cc(F)ccc2F)OC1=O
- IC50 [1]: 1.59 µM
- IC50 [2]: 25.1 µM
- inhibition [3]: Dose-dependent effect

Compound: CC(C)=CCC/C(C)=C/CCC1=C[C@H](c2cc(O)ccc2O)OC1=O
- IC50 [1]: 0.38 µM

Compound: C[C@H]1O[C@H](O[C@H]2[C@H](O)[C@@H](O)[C@@H](O[C@H]3[C@H](O)[C@@H](O)C(O)O[C@@H]3CO)O[C@@H]2CO)[C@H](O)[C@@H](O)[C@@H]1N[C@H]1C=C(CO)[C@@H](O)[C@H](O)[C@H]1O (stereo partly drawn) [ACARBOSE]
- IC50 [1]: 1.26 µM
- Activity (Mus musculus [5]): inactive
- Activity (Mus musculus [6]): inactive
- Activity (Mus musculus [7]): inactive

Compound: CC(C)=CCC/C(C)=C/CCC1=C[C@H](c2ccc3ccccc3c2)OC1=O
- IC50 [1]: 5.98 µM
- IC50 [2]: 49.8 µM
- inhibition [3]: Dose-dependent effect

Compound: CC(C)=CCC/C(C)=C/CCC1=C[C@H](c2ccc(C(C)C)cc2)OC1=O
- IC50 [4]: 28.7 µM
- IC50 [1]: 32.8 µM
- IC50 [2]: 112 µM
- inhibition [3]: Dose-dependent effect
